As a reminder, the IC50 is the concentration needed to halve the response being measured. A higher IC50 goes with weaker potency. The EC50 is the concentration at which the effect is half-maximal. Read a low EC50 as higher potency in that assay.

Consider 20 compounds from ChEMBL document CHEMBL1136227, “Regulation of gene expression by synthetic dimerizers with novel specificity” (Bioorg Med Chem Lett, 2003).

In experiment [1] the target is Peptidyl-prolyl cis-trans isomerase FKBP1A (Homo sapiens, UniProt P62942, F36V). In words: Inhibition of binding to Phe36Val (F36V) mutant of FK506 binding protein 12. The method, boiled down: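 Fluorescence polarization competition assay with F36V-FKBP12, testing monomeric FKBP ligands. IC50 = monomer concentration reducing probe binding by 50%.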
Chain of Peptidyl-prolyl cis-trans isomerase FKBP1A (P62942 2-108 F37V limits assumed): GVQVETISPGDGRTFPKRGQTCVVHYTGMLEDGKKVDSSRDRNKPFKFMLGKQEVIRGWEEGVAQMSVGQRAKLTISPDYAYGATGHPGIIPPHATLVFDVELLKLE
Experiment [2] concerns HT-1080. The experiment can be described thus: (§1) Compound was induced transcription in transiently transfected with constructs encoding separate DNA-binding domain and activation domain proteins in HT1080 human fibrosarcoma cells. Type of experiment: functional, cell-based. The gist of the method:
(§2)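 HT1080 human fibrosarcoma cells, transiently or stably transfected with separate DNA-binding domain and activation domain fusions, each carrying three tandem F36V-FKBP copies, plus a SEAP reporter responsive to the reconstituted factor. Dimerizer titrated; secreted SEAP measured. EC50 = dimerizer concentration giving 50% of peak SEAP expression; peak level also expressed relative to a reference dimerizer.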

Experiment [3] concerns HT-1080. The experiment is described as §1. Type of experiment: functional. The method, boiled down: as §2
Experiment [4] concerns HT-1080. In words: (§3) Compound was induced transcription stably transfected with constructs encoding separate DNA-binding domain and activation domain proteins in HT1080 human fibrosarcoma cells. The format is functional, cell-based. The method, boiled down: as §2
Experiment [5] deals with HT-1080. Described as §3. Type of experiment: functional. The gist of the method: as §2
In experiment [6] the test system is HT-1080. In words: Compound was induced transcription stably transfected with constructs encoding separate DNA-binding domain and activation domain proteins in HT1080 human fibrosarcoma cells; No induction. Type of experiment: functional, cell-based. The method, boiled down: as §2
In experiment [7] the test system is HT-1080. The experiment can be described thus: Compound was induced transcription stably transfected with constructs encoding separate DNA-binding domain and activation domain proteins in HT1080 human fibrosarcoma cells;No induction. The format is functional, cell-based. The method, boiled down: as §2

`COc1ccc(CC[C@@H](OC(=O)[C@@H]2CCCCN2C(=O)[C@@H](C)c2cc(OC)c(OC)c(OC)c2)c2cccc(OCC(=O)O)c2)cc1OC` came in with an IC50 in experiment [1] of 8.2 nM.

With `COc1ccc(CC[C@@H](OC(=O)[C@@H]2CCCCN2C(=O)Cc2ccccc2)c2cccc(OCC(=O)NCCNC(=O)COc3cccc([C@@H](CCc4ccc(OC)c(OC)c4)OC(=O)[C@@H]4CCCCN4C(=O)Cc4ccccc4)c3)c2)cc1OC`, the EC50 in the experiment with HT-1080 [2] came to 20 nM; in the experiment on HT-1080 [4] it was 10 nM. Moreover, the Expression with HT-1080 [3] was 150%; in the experiment with HT-1080 [5], 7%.

For `CC[C@H](C(=O)N1CCCC[C@H]1C(=O)O[C@H](CCc1ccc(OC)c(OC)c1)c1cccc(OCC(=O)NCCNC(=O)COc2cccc([C@@H](CCc3ccc(OC)c(OC)c3)OC(=O)[C@@H]3CCCCN3C(=O)[C@@H](CC)c3cc(OC)c(OC)c(OC)c3)c2)c1)c1cc(OC)c(OC)c(OC)c1` (stereo in doubt; form 2) [RIMIDUCID], the Expression with HT-1080 [3] was determined as 79%. For the same compound, the EC50 result with HT-1080 [6] is given as “No induction”.

The compound `CCC(C)(C)C(=O)C(=O)N1CCCC[C@H]1C(=O)O[C@H](CCc1ccc(OC)c(OC)c1)c1cccc(OCC(=O)O)c1` displayed an IC50 in experiment [1] of 44 nM.

Turning to `CC[C@H](C(=O)N1CCCC[C@H]1C(=O)O[C@H](CCc1cccnc1)c1cccc(OCC(=O)NCCNC(=O)COc2cccc([C@@H](CCc3cccnc3)OC(=O)[C@@H]3CCCCN3C(=O)[C@@H](CC)c3cc(OC)c(OC)c(OC)c3)c2)c1)c1cc(OC)c(OC)c(OC)c1`, the EC50 in the experiment with HT-1080 [2] was 82 nM; in the experiment on HT-1080 [6] it was “No induction”. In addition, the Expression in the experiment with HT-1080 [3] was 29%.

Turning to `CC[C@H](C(=O)N1CCCC[C@H]1C(=O)O[C@H](CCc1ccc(OC)c(OC)c1)c1cccc(OCC(=O)NCCNC(=O)COc2cccc([C@@H](CCc3ccc(OC)c(OC)c3)OC(=O)[C@@H]3CCCCN3C(=O)[C@@H](CC)c3ccc4c(c3)OCO4)c2)c1)c1ccc2c(c1)OCO2`, the results for the EC50 with HT-1080 [2] and in the experiment on HT-1080 [4] were 6 nM and 9 nM, respectively. In addition, the Expression came to 105% in the experiment on HT-1080 [3] and 53% with HT-1080 [5].

Turning to `CC[C@H](C(=O)N1CCCC[C@H]1C(=O)O[C@H](CCc1ccc(OC)c(OC)c1)c1cccc(OCC(=O)NCCNC(=O)COc2cccc([C@@H](CCc3ccc(OC)c(OC)c3)OC(=O)[C@@H]3CCCCN3C(=O)[C@@H](CC)c3cc(OC)c(OC)c(OC)c3)c2)c1)c1cc(OC)c(OC)c(OC)c1` (stereo in doubt; form 1) [RIMIDUCID], the EC50 in the experiment on HT-1080 [2] turned out to be 3 nM.

Compound `CCC(CC)NC(=O)N1CCCC[C@H]1C(=O)O[C@H](CCc1ccc(OC)c(OC)c1)c1cccc(OCC(=O)O)c1` registered an IC50 in experiment [1] of 64 nM.

As for `CCC(C)(C)C(=O)C(=O)N1CCCC[C@H]1C(=O)O[C@H](CCc1ccc(OC)c(OC)c1)c1cccc(OCC(=O)NCCNC(=O)COc2cccc([C@@H](CCc3ccc(OC)c(OC)c3)OC(=O)[C@@H]3CCCCN3C(=O)C(=O)C(C)(C)CC)c2)c1`, the EC50 turned out to be 177 nM in the experiment with HT-1080 [2] and 294 nM with HT-1080 [4]. The Expression in the experiment with HT-1080 [3] stood at 149%; in the experiment on HT-1080 [5], 17%.

In experiment [1], `CC[C@H](C(=O)N1CCCC[C@H]1C(=O)O[C@H](CCc1ccc(OC)c(OC)c1)c1cccc(OCC(=O)O)c1)c1cc(OC)c(OC)c(OC)c1` (stereo in doubt; form 2) returned an IC50 of 8.2 nM. That is a single-digit nanomolar value.

With `CC[C@H](C(=O)N1CCCC[C@H]1C(=O)O[C@H](CCc1ccccc1)c1cccc(OCC(=O)NCCNC(=O)COc2cccc([C@@H](CCc3ccccc3)OC(=O)[C@@H]3CCCCN3C(=O)[C@@H](CC)c3cc(OC)c(OC)c(OC)c3)c2)c1)c1cc(OC)c(OC)c(OC)c1`, the EC50 with HT-1080 [2] is 57 nM; in the experiment with HT-1080 [6], “No induction”. In the experiment on HT-1080 [3], this compound came in with an Expression of 97%.

In experiment [1], `CC[C@H](C(=O)N1CCCC[C@H]1C(=O)O[C@H](CCc1ccccc1)c1cccc(OCC(=O)O)c1)c1cc(OC)c(OC)c(OC)c1` returned an IC50 of 5.5 nM.

In the case of `CO[C@H]1C[C@@H](C)C/C(C)=C/[C@@H](C/C=C/CC2/C=C(\C)C[C@H](C)C[C@H](OC)[C@H]3O[C@@](O)(C(=O)C(=O)N4CCCCC4C(=O)O[C@H](/C(C)=C/[C@@H]4CC[C@@H](O)[C@H](OC)C4)[C@H](C)[C@@H](O)CC2=O)[C@H](C)C[C@H]3OC)C(=O)C[C@H](O)[C@@H](C)[C@@H](/C(C)=C/[C@@H]2CC[C@@H](O)[C@H](OC)C2)OC(=O)C2CCCCN2C(=O)C(=O)C2O[C@H]1[C@H](OC)C[C@H]2C` (some centres undefined), the EC50 in the experiment with HT-1080 [2] is 189 nM; in the experiment with HT-1080 [6] it was “No induction”. In addition, the Expression with HT-1080 [3] turned out to be 39%.

With `CC[C@H](C(=O)N1CCCC[C@H]1C(=O)O[C@H](CCc1ccc(OC)c(OC)c1)c1cccc(OCC(=O)O)c1)c1cc(OC)c(OC)c(OC)c1` (stereo in doubt; form 1), the IC50 in experiment [1] was 8.2 nM.

As to `COc1ccc(CC[C@@H](OC(=O)[C@@H]2CCCCN2C(=O)[C@@H](C)c2cc(OC)c(OC)c(OC)c2)c2cccc(OCC(=O)NCCNC(=O)COc3cccc([C@@H](CCc4ccc(OC)c(OC)c4)OC(=O)[C@@H]4CCCCN4C(=O)[C@@H](C)c4cc(OC)c(OC)c(OC)c4)c3)c2)cc1OC`, the EC50 entry in the experiment on HT-1080 [7] was “No induction”; in the experiment with HT-1080 [2], 4 nM. Further, the Expression with HT-1080 [3] came to 89%.

In experiment [1], `CC[C@H](C(=O)N1CCCC[C@H]1C(=O)O[C@H](CCc1cccnc1)c1cccc(OCC(=O)O)c1)c1cc(OC)c(OC)c(OC)c1` registered an IC50 of 15 nM.

As to `CC[C@H](C(=O)N1CCCC[C@H]1C(=O)O[C@H](CCc1ccc(OC)c(OC)c1)c1cccc(OCC(=O)NCCNC(=O)COc2cccc([C@@H](CCc3ccc(OC)c(OC)c3)OC(=O)[C@@H]3CCCCN3C(=O)[C@@H](CC)c3ccccc3)c2)c1)c1ccccc1`, the EC50 in the experiment with HT-1080 [2] was 4 nM; in the experiment on HT-1080 [4], 8 nM. The Expression in the experiment with HT-1080 [3] and in the experiment on HT-1080 [5] was 100% in each case.

Compound `CC[C@@H]1/C=C(\C)C[C@H](C)C[C@H](OC)[C@H]2OC(C(=O)C(=O)N3CCCCC3C(=O)O[C@H](/C(C)=C/[C@@H]3CC[C@@H](O)[C@H](OC)C3)[C@H](C)[C@@H](O)CC1=O)[C@H](C)C[C@H]2OC` (some centres undefined) came in with an IC50 in experiment [1] of 12 nM. This lies in the double-digit nanomolar range.

Turning to `CC[C@H](C(=O)N1CCCC[C@H]1C(=O)O[C@H](CCc1ccc(OC)c(OC)c1)c1cccc(OCC(=O)O)c1)c1ccc2c(c1)OCO2`, the IC50 in experiment [1] came out at 26 nM.

Turning to `CCC(CC)NC(=O)N1CCCC[C@H]1C(=O)O[C@H](CCc1ccc(OC)c(OC)c1)c1cccc(OCC(=O)NCCNC(=O)COc2cccc([C@@H](CCc3ccc(OC)c(OC)c3)OC(=O)[C@@H]3CCCCN3C(=O)NC(CC)CC)c2)c1`, the half-maximal effective concentration (EC50) with HT-1080 [2] was 11 nM; with HT-1080 [4], 19 nM. The Expression is listed as 138% with HT-1080 [3] and 106% in the experiment with HT-1080 [5].
